Experiment [1] in a line: inhibitors of TNFa-induced NFkB p65 translocation, primary screen, imaging, HUVEC, MLSMR starter and 10KST1 sets (AID 438;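 active = inhibition above 20% together with a positive visual image hit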;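 also: compound added about 3h40 before a 20 min TNFalpha stimulation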;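 as to inhibition: signal is the nuclear over cytoplasmic p65 intensity ratio per well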). To be noted: HUVEC TNFa-induced p65 nuclear translocation; cell count: measured here: nuclei count (cytotoxicity indicator), at 2.08 µM; inhibition: at 2 µM, stronger effect = higher value, 0% TNFa-plus-vehicle, 100% no-TNFa wells.
Experiment [2] can be described thus: endothelial E-selectin expression blockers – imaging, HUVEC, immunofluorescence, MLSMR starter and 10KST1 sets, primary screen (AID 487;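 active = visually confirmed hit in the image check and inhibition above 20%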;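 as to inhibition: signal is fraction of cell area covered by stained E-selectin grains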;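 as to nuclei count: 100% = median nuclei count of all wells on the same plate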). The conditions noted are these: HUVEC TNFalpha-induced E-selectin immunofluorescence imaging, at 2 µM; inhibition: stronger effect = higher value; nuclei count: measured here: cell number, toxicity.
A short description of experiment [3]: Primary imaging screen for DUSP6 inhibitors that restore phospho-Erk in transfected HeLa cells, chemical complementation (AID 609).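 As to inhibition: phospho-Erk level distribution per well compared with pooled transfected vehicle control wells.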 The conditions noted are these: HeLa MKP-3 transfected, phospho-Erk imaging KS statistic, at 10 µM, cells stimulated with TPA for 15 min.
Experiment [4] deals with Dual specificity protein phosphatase 6 (Homo sapiens) (UniProt Q16828). The description is as above. To be noted: HeLa MKP-3 transfected, phospho-Erk imaging KS statistic; at 10 µM; stronger effect = higher value; cells stimulated with TPA for 15 min.
In experiment [5] the target is Voltage-gated potassium channel subunit beta-2 (Rattus norvegicus) (UniProt P62483). Description: inhibitors of rat Kvbeta2 reductase activity – biochemical, NADPH fluorescence, primary screen (AID 622;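 active = fluorescence slope higher than the sample average by over 3 SD, cut at about -0.22 in these data, passing the limit was not always enough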;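 also: slope of raw intensity against log time taken from 70 to 1610 s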). The conditions noted are these: recombinant KvBeta, 4-cyanobenzaldehyde reduction, at 10 µM, stronger effect = higher value.
Experiment [6] has the same target. Description: enhancers of rat Kvbeta2 NADPH turnover – biochemical, NADPH fluorescence, primary screen (AID 623;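 active = NADPH fluorescence slope more negative than the mean of all samples by about 3 SD, 99.7% confidence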;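 also: fluorescence intensity change per second fitted from 20 to 320 s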). To be noted: Recombinant KvBeta, NADPH fluorescence decrease slope, 10 min; at 10 µM; stronger effect = lower value.
The target in experiment [7] is Alpha-2C adrenergic receptor (Homo sapiens) (UniProt P18825). Description: compounds altering alpha2C-coupled GIRK flux – cell-based, HEK293 alpha2C/GIRK1/2, thallium flux, primary screen (AID 624;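 active = fluorescence slope after compound addition differing from the mean of all screened samples at 99.7% confidence, in either direction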;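 also: slope of fluorescence ratio to pre-addition baseline per second over 15 to 24 s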). To be noted: thallium flux BTC fluorescence, at 10 µM, actives lie on both sides.
Experiment [8] in a line: inhibitors of larval lipid processing in zebrafish, primary screen, whole organism, PED6 fluorescence, gall bladder and intestine (AID 686;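 active = a full or partial loss of lipid-probe fluorescence in the fish gall bladder, intestine or both, judged by eye; inactive = no fluorescence loss, or compound toxic to the fish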;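 also: larvae 5 to 7 days old with five fish per well; signal comes from phospholipase A2 cleavage of quenched PED6 carried via bile; overnight exposure to compound and PED6 before scoring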). The conditions noted are these: Zebrafish larvae PED6 lipid processing, fluorescence scoring; screened at 20 µM (by protocol). The method in brief:
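Test system – live zebrafish larvae aged 5-7 days, whole organism · Buffer or medium – E3 fish medium · Reagent – quenched phospholipase substrate PED6, 100 nM final, ingested by larvae · Doses – 20 µM single dose · Incubation – overnight compound and PED6 incubation · Technique – visual fluorescence microscopy scoring of gall bladder, gut · Read-out basis – visual per-well fluorescence inhibition score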

Experiment [9] in a line: loss of swimming-algae plug formation – whole organism, Chlamydomonas reinhardtii, WT vs cilia-less mutant, absorbance, 96-well, primary screen (AID 463189;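 active = inhibition at or above 50% relative to wild type and mutant plate controls; inactive = inhibition below 50%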;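 also: 0% = wild type cc124 cells in DMSO and 100% = ciliumless bld1 mutant cells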). The conditions noted are these: Chlamydomonas reinhardtii gravitaxis, OD600 absorbance, 2 days; at 10 µM; stronger effect = higher value.
[10] abbreviates: measured here: cell density z-score.
Where [11] appears, read: measured here: nuclear c-Myc green intensity z-score.
[12] abbreviates: measured here: nuclear pErk red intensity z-score, stronger effect = higher value.

What is called inhibition is the drop in the measured response relative to a control, in per cent.

The structures appear in SMILES notation. Calls of active or inactive are those of the source.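 The calls were made as follows, unless noted: active = compounds giving at least 50% inhibition in the cell-based MKP-3 phosphatase rescue imaging test; inactive = the rest.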

Voltage-gated potassium channel subunit beta-2 (Rattus norvegicus), sequence (P62483 whole entry, looked up): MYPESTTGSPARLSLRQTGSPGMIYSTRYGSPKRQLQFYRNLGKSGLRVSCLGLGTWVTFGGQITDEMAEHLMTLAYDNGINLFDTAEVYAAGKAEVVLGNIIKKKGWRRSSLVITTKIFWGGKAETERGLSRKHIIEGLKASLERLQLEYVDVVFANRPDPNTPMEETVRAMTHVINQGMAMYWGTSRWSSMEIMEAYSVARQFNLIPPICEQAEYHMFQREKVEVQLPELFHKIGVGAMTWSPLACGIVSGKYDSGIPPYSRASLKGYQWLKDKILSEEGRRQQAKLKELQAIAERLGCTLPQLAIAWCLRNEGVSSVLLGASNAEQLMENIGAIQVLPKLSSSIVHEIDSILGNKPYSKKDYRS
Dual specificity protein phosphatase 6 (Homo sapiens), sequence (Q16828 whole entry, looked up): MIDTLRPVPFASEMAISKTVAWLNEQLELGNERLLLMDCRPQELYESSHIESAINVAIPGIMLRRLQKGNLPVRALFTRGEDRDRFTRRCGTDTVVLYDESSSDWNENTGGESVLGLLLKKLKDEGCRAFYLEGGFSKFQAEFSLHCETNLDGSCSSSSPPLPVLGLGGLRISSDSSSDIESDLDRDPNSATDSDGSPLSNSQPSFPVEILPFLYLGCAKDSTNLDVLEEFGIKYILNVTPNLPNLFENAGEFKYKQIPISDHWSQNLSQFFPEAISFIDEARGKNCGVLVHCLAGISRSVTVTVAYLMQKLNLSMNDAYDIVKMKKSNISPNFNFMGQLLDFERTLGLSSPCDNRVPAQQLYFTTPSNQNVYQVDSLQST
Alpha-2C adrenergic receptor (Homo sapiens), sequence (P18825 whole entry, looked up): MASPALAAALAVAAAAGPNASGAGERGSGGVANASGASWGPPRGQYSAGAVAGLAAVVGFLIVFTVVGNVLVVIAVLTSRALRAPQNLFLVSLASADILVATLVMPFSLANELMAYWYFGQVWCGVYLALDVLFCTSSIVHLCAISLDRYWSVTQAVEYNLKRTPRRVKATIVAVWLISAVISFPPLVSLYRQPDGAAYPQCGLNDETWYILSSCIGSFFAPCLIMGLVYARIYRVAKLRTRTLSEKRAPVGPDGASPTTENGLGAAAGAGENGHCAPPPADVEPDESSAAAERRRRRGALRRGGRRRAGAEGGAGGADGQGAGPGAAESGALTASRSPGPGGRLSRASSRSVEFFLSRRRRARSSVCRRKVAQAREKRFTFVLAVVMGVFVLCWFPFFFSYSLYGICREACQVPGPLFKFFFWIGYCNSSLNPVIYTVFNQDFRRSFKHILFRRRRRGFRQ

For the compound `Cc1ccc2[nH]c(CCN(C)C)c(CC#N)c2c1`, the cell count in experiment [1] was determined as 564. Besides, the inhibition in experiment [1] was 4.9% (inactive); in experiment [2], -74.2% (inactive); in experiment [4], 18.6% (inactive); in experiment [9] it was 10.4% (inactive). Further, the nuclei count in [2] was found to be 206%. Further, the z-score is -1.01 in experiment [3] (setting [10]), -0.567 in experiment [3] (setting [11]) and 1.52 in [3] (setting [12]). For the same compound, the fluorescence slope in experiment [5] was -0.364 (inactive). Besides, in experiment [6], the NADPH fluorescence slope was -2.8e-05 (inactive). Also, in [7], the slope was 0.0055 (inactive). Moreover, the compound was classed as inactive in experiment [8].
For the compound `O=C1C=C(O)CC(c2cccs2)C1` (centres undefined), in [1], the cell count was found to be 590. Besides, the inhibition in [1] is 1.5% (inactive); in [2], -11.9% (inactive); in [4], -1.12% (inactive); in [9], -9.61% (inactive). The compound also gave a nuclei count in experiment [2] of 126%. Moreover, the z-score in experiment [3] (setting [10]) is -0.072; in experiment [3] (setting [11]) it was -0.344; in experiment [3] (setting [12]), -0.148. Further, the fluorescence slope in experiment [5] was -0.536 (inactive). The NADPH fluorescence slope in experiment [6] was -5.7e-05 (inactive). For the same compound, the slope in experiment [7] was 0.00523 (inactive). The compound was classed as inactive in experiment [8].
Take `CCOc1ccc(C2=Nn3c(nnc3-c3cccnc3)SC2)cc1`: the cell count in experiment [1] was determined as 732. Besides, the inhibition in experiment [1] is 1.2% (inactive); in experiment [2], -49.1% (inactive); in [4], -9.66% (inactive); in [9] it was 8.58% (inactive). In addition, in [2], the nuclei count worked out at 186%. The values for the z-score in experiment [3] (setting [10]), in [3] (setting [11]) and in experiment [3] (setting [12]) were -0.574, 2.33 and 0.047, respectively. Besides, the fluorescence slope in experiment [5] was -0.414 (inactive). Moreover, the NADPH fluorescence slope in [6] was -0.000128 (inactive). Further, the slope in experiment [7] was 0.00953 (inactive). In addition, the compound was classed as inactive in experiment [8].
As for `CCCCn1c2nc3ccccc3nc2c2c(=O)n(CC(C)C)cnc21`, the cell count in [1] is 391. In addition, the inhibition in experiment [1] was 2.5% (inactive); in experiment [2] it was 21.4% (inactive); in [4], 17.4% (inactive); in [9], 33.2% (inactive). Also, the nuclei count in [2] turned out to be 141%. In addition, the z-score is 0.699 in experiment [3] (setting [10]), 0.544 in experiment [3] (setting [11]) and -0.343 in [3] (setting [12]). For the same compound, in experiment [5], the fluorescence slope was -0.436 (inactive). Moreover, in [6], the NADPH fluorescence slope is -9.3e-05 (inactive). Besides, the slope in experiment [7] is 0.00687 (inactive). Besides, in [8], the outcome was inactive.
In the case of `CNc1ccccc1-c1nc2ccccc2n(C)c1=O`, in [1], the cell count worked out at 545. The inhibition in experiment [1] is 1.8% (inactive); in experiment [2] it was -41.8% (inactive); in experiment [4], 14% (inactive); in [9], 16% (inactive). For the same compound, the nuclei count in [2] amounted to 154%. The z-score in [3] (setting [10]) is 0.495; in [3] (setting [11]) it was -0.326; in experiment [3] (setting [12]) it was 0.207. The fluorescence slope in experiment [5] was -0.488 (inactive). Further, the NADPH fluorescence slope in experiment [6] was -7.9e-05 (inactive). The slope in experiment [7] was 0.00346 (inactive). In addition, the outcome in experiment [8] is “active; weak signal in gallbladder and intestine”.
Regarding `Cc1nn(-c2cccc(Cl)c2)c2c1C(c1ccncc1)C(C#N)=C(N)O2` (centres undefined), the cell count in [1] is 374. For the same compound, the inhibition in experiment [1] is -13.7% (inactive); in [2], -56% (inactive); in experiment [4], 2.46% (inactive); in [9], -1.15% (inactive). In addition, in [2], the nuclei count stood at 98.8%. Moreover, the z-score is -2.16 in [3] (setting [10]), -0.307 in [3] (setting [11]) and -1.54 in experiment [3] (setting [12]). The fluorescence slope in experiment [5] is -0.382 (inactive). Further, the NADPH fluorescence slope in [6] is 4.7e-05 (inactive). In addition, the slope in [7] is 0.00526 (inactive). For the same compound, the compound was called inactive in experiment [8].
For `Cc1cccc(C)c1OCC(O)CNS(=O)(=O)c1ccccc1C(=O)N1CCCCC1` (centres undefined), in experiment [1], the cell count came out at 512. The inhibition in [1] was 5.4% (inactive); in experiment [2] it was -148% (inactive); in experiment [4] it was -3.95% (inactive); in [9], -6.87% (inactive). Moreover, the nuclei count in [2] amounted to 171%. Besides, the results for the z-score in [3] (setting [10]), in experiment [3] (setting [11]) and in experiment [3] (setting [12]) were -0.797, 2.33 and 0.877, respectively. The fluorescence slope in [5] was -0.36 (inactive). Moreover, the NADPH fluorescence slope in [6] is -7e-05 (inactive). Also, the slope in experiment [7] was 0.00455 (inactive). Further, the compound was called inactive in [8].
As to `CC1(C)Cc2c(sc3nc4n(c(=N)c23)CCCCC4)CO1`, the cell count in [1] came to 637. For the same compound, the inhibition was -5.2% (inactive) in [1], 57.2% (inactive) in experiment [2], -7.28% (inactive) in [4] and -1.35% (inactive) in experiment [9]. Moreover, in experiment [2], the nuclei count came to 169%. For the same compound, the z-score in [3] (setting [10]) is -0.678; in [3] (setting [11]), 2.31; in [3] (setting [12]) it was -0.487. For the same compound, the fluorescence slope in [5] is -0.414 (inactive). For the same compound, the NADPH fluorescence slope in experiment [6] was -4.7e-05 (inactive). In experiment [7], the slope is 0.00482 (inactive). Also, in experiment [8], the result was inactive.
As to `Cc1nnc2n(-c3ccccc3)c(=O)c3c4c(sc3n12)COC(C(C)C)C4` (centres undefined), the cell count in experiment [1] came out at 542. The inhibition in [1] was -6.5% (inactive); in experiment [2], -106% (inactive); in experiment [4], -0.608% (inactive); in experiment [9], -3.02% (inactive). Moreover, in experiment [2], the nuclei count was determined as 177%. Besides, the z-score was -0.97 in [3] (setting [10]), 1.36 in [3] (setting [11]) and -0.55 in experiment [3] (setting [12]). Further, the fluorescence slope in [5] is -0.357 (inactive). The NADPH fluorescence slope in experiment [6] was -2.6e-05 (inactive). Also, the slope in [7] was 0.00506 (inactive). Besides, the call in [8] was inactive.
`C=CCn1cnc2c(c1=O)c1nc3ccccc3nc1n2-c1ccc(Cl)cc1`: the cell count in experiment [1] came out at 479. Moreover, the inhibition in [1] is -0.2% (inactive); in [2], -57.8% (inactive); in experiment [4] it was 3.5% (inactive); in [9], 22.7% (inactive). For the same compound, in experiment [2], the nuclei count amounted to 97.9%. Also, the z-score was 0.198 in [3] (setting [10]), -0.115 in experiment [3] (setting [11]) and -0.677 in experiment [3] (setting [12]). For the same compound, in experiment [5], the fluorescence slope is -0.489 (inactive). Moreover, the NADPH fluorescence slope in experiment [6] was -1.8e-05 (inactive). In experiment [7], the slope was 0.00468 (inactive). In experiment [8], the call was inactive.
Turning to `COC(=O)CN(c1nc(C)cc(OC)n1)S(=O)(=O)c1ccccc1`, the cell count in experiment [1] was determined as 568. Besides, the inhibition in experiment [1] is -3.9% (inactive); in experiment [2], -82.4% (inactive); in [4], 3.56% (inactive); in experiment [9], -16.2% (inactive). This compound also had a nuclei count in experiment [2] of 122%. The z-score in experiment [3] (setting [10]) was -1.67; in [3] (setting [11]), 0.823; in experiment [3] (setting [12]), -0.13. The fluorescence slope in experiment [5] was -0.391 (inactive). For the same compound, the NADPH fluorescence slope in experiment [6] is -2.2e-05 (inactive). In addition, the slope in [7] is 0.00529 (inactive). Also, in experiment [8], the compound was classed as inactive.
Consider `COCc1[nH]nc2c1C(c1ccccc1OC)C(C#N)=C(N)O2` (centres undefined), for which, in experiment [1], the cell count came to 633. For the same compound, the inhibition in [1] was -4.1% (inactive); in experiment [2], 27.6% (inactive); in [4], -7.28% (inactive); in [9], 31.9% (inactive). In addition, the nuclei count in experiment [2] amounted to 101%. Besides, the results for the z-score in experiment [3] (setting [10]), in experiment [3] (setting [11]) and in experiment [3] (setting [12]) were 0.246, 0.997 and -0.624, respectively. The fluorescence slope in experiment [5] was -0.488 (inactive). The NADPH fluorescence slope in experiment [6] was -1.1e-05 (inactive). In experiment [7], the slope was 0.00544 (inactive). Further, in [8], the compound was called inactive.
On to `COc1ccc(N/C(=N\c2nc(C)cc(C)n2)NC(=O)C(C)C)cc1OC`, for which, in [1], the cell count was determined as 568. In addition, the inhibition in [1] is -6% (inactive); in experiment [2], -158% (inactive); in experiment [4], 3.97% (inactive); in experiment [9] it was 1.34% (inactive). The nuclei count in [2] was found to be 138%. In addition, the results for the z-score in experiment [3] (setting [10]), in experiment [3] (setting [11]) and in [3] (setting [12]) were 0.3, 1.29 and 0.284, respectively. Further, the fluorescence slope in [5] is -0.481 (inactive). Also, the NADPH fluorescence slope in experiment [6] is -3.5e-05 (inactive). In addition, in experiment [7], the slope is 0.00493 (inactive). For the same compound, the call in experiment [8] was inactive.
